*1 amine or outer side, *2 acyl side, *3 side chain or, on linkers, in order; H or OH if unused. Where a SMILES comes first, the peptide text is derived from it. Bridges are numbered along the chain shown (N, C = ends). [ ]: non-standard residue; d: D form. Cys(O)(CH2CO) = O=C([C@H](C[S+]([O-])CC(=O)[*:3])N[*:1])[*:2]
Molecular target: Integrin alpha-IIb/beta-3 (Homo sapiens, UniProt P08514+P05106)
Test: Inhibition of ADP-induced platelet aggregation in human platelet-rich plasma
Method in brief: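 Human blood drawn into 3.8% sodium citrate (9:1); PRP from 180g spin, 12 min, 22 °C; count adjusted to 3 × 10^8/mL with PPP. PRP preincubated with test sample 5 min at 37 °C in aggregometer, then ADP 17.2 µM final. Inhibition from transmittance change at 5 min versus no-sample maximum; 12-14 concentrations over ~200-fold range; IC50 by four-parameter fit; n ≥ 3.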

Chain of Integrin alpha-IIb/beta-3 (P05106 27-788 limits assumed): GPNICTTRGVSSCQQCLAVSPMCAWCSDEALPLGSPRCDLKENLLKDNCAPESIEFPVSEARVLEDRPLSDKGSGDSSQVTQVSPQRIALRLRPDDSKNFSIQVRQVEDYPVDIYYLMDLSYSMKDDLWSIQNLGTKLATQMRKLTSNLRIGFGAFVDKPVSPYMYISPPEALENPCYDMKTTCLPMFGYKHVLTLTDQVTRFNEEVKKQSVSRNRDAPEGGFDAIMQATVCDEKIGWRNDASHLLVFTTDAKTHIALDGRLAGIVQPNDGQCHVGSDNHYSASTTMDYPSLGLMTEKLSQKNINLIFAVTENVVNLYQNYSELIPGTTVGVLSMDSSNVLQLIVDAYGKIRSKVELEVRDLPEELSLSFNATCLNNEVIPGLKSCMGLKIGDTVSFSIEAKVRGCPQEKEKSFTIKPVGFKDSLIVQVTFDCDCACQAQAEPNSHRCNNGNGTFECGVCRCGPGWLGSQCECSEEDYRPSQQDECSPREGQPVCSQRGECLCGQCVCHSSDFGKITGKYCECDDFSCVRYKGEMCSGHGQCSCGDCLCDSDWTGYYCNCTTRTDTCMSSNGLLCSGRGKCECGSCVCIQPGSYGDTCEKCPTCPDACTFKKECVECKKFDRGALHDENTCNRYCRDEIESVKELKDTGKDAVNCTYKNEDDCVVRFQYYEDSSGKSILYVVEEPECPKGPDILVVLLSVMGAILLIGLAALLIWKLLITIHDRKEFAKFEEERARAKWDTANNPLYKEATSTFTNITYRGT
Chain of Integrin alpha-IIb/beta-3 (P08514 32-887 limits assumed): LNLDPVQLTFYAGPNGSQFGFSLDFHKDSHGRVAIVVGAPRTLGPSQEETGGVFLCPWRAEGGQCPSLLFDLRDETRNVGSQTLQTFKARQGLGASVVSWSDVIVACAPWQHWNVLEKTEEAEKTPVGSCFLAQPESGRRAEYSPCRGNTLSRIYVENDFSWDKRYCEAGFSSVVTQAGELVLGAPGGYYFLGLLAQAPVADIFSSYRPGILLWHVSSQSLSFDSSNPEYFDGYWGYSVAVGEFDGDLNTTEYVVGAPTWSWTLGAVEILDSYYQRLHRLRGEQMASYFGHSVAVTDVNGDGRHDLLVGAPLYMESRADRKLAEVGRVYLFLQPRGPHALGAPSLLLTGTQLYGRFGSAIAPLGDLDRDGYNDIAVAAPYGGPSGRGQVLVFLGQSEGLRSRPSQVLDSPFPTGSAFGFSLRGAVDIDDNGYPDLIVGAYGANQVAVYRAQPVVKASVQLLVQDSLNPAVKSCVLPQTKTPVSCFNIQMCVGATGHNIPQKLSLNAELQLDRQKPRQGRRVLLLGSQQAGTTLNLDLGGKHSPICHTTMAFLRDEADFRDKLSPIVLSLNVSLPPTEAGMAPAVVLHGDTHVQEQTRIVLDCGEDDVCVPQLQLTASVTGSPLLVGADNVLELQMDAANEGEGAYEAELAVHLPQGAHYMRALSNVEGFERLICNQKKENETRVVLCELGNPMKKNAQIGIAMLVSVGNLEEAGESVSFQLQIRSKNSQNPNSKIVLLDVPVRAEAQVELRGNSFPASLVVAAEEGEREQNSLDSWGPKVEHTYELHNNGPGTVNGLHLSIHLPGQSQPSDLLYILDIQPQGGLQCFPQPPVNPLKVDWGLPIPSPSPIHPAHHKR
Chain of Integrin alpha-IIb/beta-3 (P08514 891-1039 limits assumed): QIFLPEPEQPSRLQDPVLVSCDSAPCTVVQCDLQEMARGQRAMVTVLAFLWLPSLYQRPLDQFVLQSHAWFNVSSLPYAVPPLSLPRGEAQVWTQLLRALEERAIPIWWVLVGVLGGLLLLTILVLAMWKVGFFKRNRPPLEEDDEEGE

| Compound | IC50 [nM] |
| --- | --- |
| N=C(N)NCCC[C@@H]1NC(=O)[C@@H](Cc2ccc(O)cc2)NC(=O)CS(=O)(=O)C[C@@H](C(=O)O)NC(=O)[C@H](CC(=O)O)NC(=O)CNC1=O | 210 |
| CCCC1SC[C@@H](C(=O)O)NC(=O)[C@H](CC(=O)O)NC(=O)CNC(=O)[C@H](CCCNC(=N)N)NC(=O)CNC1=O (stereo partly specified) | 1500 |
| CC(=O)NCC(=O)N[C@@H](CCCNC(=N)N)C(=O)NCC(=O)N[C@@H](CC(=O)O)C(=O)N[C@H](C(N)=O)C(C)C (Ac-GRGDV-NH2) | > 500000 |
| N=C(N)NCCC[C@@H]1NC(=O)[C@@H](Cc2ccc(O)cc2)NC(=O)CSC[C@@H](C(=O)O)NC(=O)[C@H](CC(=O)O)NC(=O)CNC1=O ({CH2CO}-[dY]RGDC-OH; thioether N-5) | 3450 |
| CSCC[C@@H]1NC(=O)CSC[C@@H](C(=O)O)NC(=O)[C@H](CC(=O)O)NC(=O)CNC(=O)[C@H](CCCNC(=N)N)NC1=O | 1060 |
| N=C(N)NCCC[C@@H]1NC(=O)[C@H](CC(N)=O)NC(=O)CSC[C@@H](C(=O)O)NC(=O)[C@H](CC(=O)O)NC(=O)CNC1=O ({CH2CO}-NRGDC-OH; thioether N-5) | 310 |
| N=C(N)NCCC[C@@H]1NC(=O)[C@H](CCC(N)=O)NC(=O)CSC[C@@H](C(=O)O)NC(=O)[C@H](CC(=O)O)NC(=O)CNC1=O | 680 |
| N=C(N)NCCC[C@@H]1NC(=O)[C@H](CCC(=O)O)NC(=O)CSC[C@@H](C(=O)O)NC(=O)[C@H](CC(=O)O)NC(=O)CNC1=O | 4600 |
| N=C(N)NCCC[C@@H]1NC(=O)[C@@H](Cc2ccc(O)cc2)NC(=O)C[S+]([O-])C[C@@H](C(=O)O)NC(=O)[C@H](CC(=O)O)NC(=O)CNC1=O (stereo partly specified) | 120 |
| CC[C@H](C)[C@@H]1NC(=O)CSC[C@@H](C(=O)O)NC(=O)[C@H](CC(=O)O)NC(=O)CNC(=O)[C@H](CCCN=C(N)N)NC1=O | 270 |
| N=C(N)NCCC[C@@H]1NC(=O)[C@H](CC(=O)O)NC(=O)C[S+]([O-])C[C@@H](C(=O)O)NC(=O)[C@H](CC(=O)O)NC(=O)CNC1=O (stereo partly specified) (DRGD[Cys(O)(CH2CO)]-OH; lactam N-5) | 2140 |
| N=C(N)NCCC[C@@H]1NC(=O)[C@H](CO)NC(=O)CSC[C@@H](C(=O)O)NC(=O)[C@H](CC(=O)O)NC(=O)CNC1=O | 480 |
| N=C(N)NCCC[C@@H]1NC(=O)[C@@H](Cc2c[nH]c3ccccc23)NC(=O)CSC[C@@H](C(=O)O)NC(=O)[C@H](CC(=O)O)NC(=O)CNC1=O | 4780 |
| CC(C)C[C@H](NC(=O)[C@H](CC(=O)O)NC(=O)CNC(=O)[C@H](CCCNC(=N)N)NC(=O)CN)C(=O)O (H-GRGDL-OH) | 170000 |
| C[C@@H](O)[C@@H]1NC(=O)C[S+]([O-])C[C@@H](C(=O)O)NC(=O)[C@H](CC(=O)O)NC(=O)CNC(=O)[C@H](CCCN=C(N)N)NC1=O (stereo partly specified) | 100 |
| N=C(N)NCCC[C@@H]1NC(=O)[C@H](CCCCN)NC(=O)C[S+]([O-])C[C@@H](C(=O)O)NC(=O)[C@H](CC(=O)O)NC(=O)CNC1=O (stereo partly specified) (KRGD[Cys(O)(CH2CO)]-OH; lactam N-5) | 2800 |
| CC(=O)NCC(=O)N[C@@H](CCCNC(=N)N)C(=O)NCC(=O)N[C@@H](CC(=O)O)C(=O)N[C@H](C(=O)O)C(C)C (Ac-GRGDV-OH) | 77000 |
| C[C@@H]1NC(=O)CSC[C@@H](C(=O)O)NC(=O)[C@H](CC(=O)O)NC(=O)CNC(=O)[C@H](CCCNC(=N)N)NC1=O ({CH2CO}-ARGDC-OH; thioether N-5) | 590 |
| N=C(N)NCCC[C@@H]1NC(=O)[C@H](CCC(=O)O)NC(=O)C[S+]([O-])C[C@@H](C(=O)O)NC(=O)[C@H](CC(=O)O)NC(=O)CNC1=O (stereo partly specified) | 900 |
| N=C(N)NCCC[C@@H]1NC(=O)[C@H](CCCCN)NC(=O)CSC[C@@H](C(=O)O)NC(=O)[C@H](CC(=O)O)NC(=O)CNC1=O | 600 |
| CC(C)C[C@@H]1NC(=O)C[S+]([O-])C[C@@H](C(=O)O)NC(=O)[C@H](CC(=O)O)NC(=O)CNC(=O)[C@H](CCCNC(=N)N)NC1=O (stereo partly specified) (LRGD[Cys(O)(CH2CO)]-OH; lactam N-5) | 100 |
| CC(C)C[C@@H]1NC(=O)CSC[C@@H](C(=O)O)NC(=O)[C@H](CC(=O)O)NC(=O)CNC(=O)[C@H](CCCNC(=N)N)NC1=O | 200 |
| N=C(N)NCCC[C@@H]1NC(=O)CNC(=O)CSC[C@@H](C(=O)O)NC(=O)[C@H](CC(=O)O)NC(=O)CNC1=O ({CH2CO}-GRGDC-OH; thioether N-5) | 5000 |
| C[C@@H]1NC(=O)C[S+]([O-])C[C@@H](C(=O)O)NC(=O)[C@H](CC(=O)O)NC(=O)CNC(=O)[C@H](CCCNC(=N)N)NC1=O (stereo partly specified) | 610 |
| N=C(N)NCCC[C@@H]1NC(=O)[C@H](CC(N)=O)NC(=O)C[S+]([O-])C[C@@H](C(=O)O)NC(=O)[C@H](CC(=O)O)NC(=O)CNC1=O (stereo partly specified) | 460 |
| CC(C)C[C@H](NC(=O)[C@H](CC(=O)O)NC(=O)CNC(=O)[C@@H](N)CCCNC(=N)N)C(=O)O (H-RGDL-OH) | > 2000 |
| N=C(N)NCCC[C@@H]1NC(=O)[C@H](Cc2ccc(O)cc2)NC(=O)C[S+]([O-])C[C@@H](C(=O)O)NC(=O)[C@H](CC(=O)O)NC(=O)CNC1=O (stereo partly specified) | 450 |
| N=C(N)NCCC[C@@H]1NC(=O)[C@@H]2CCCN2C(=O)CSC[C@@H](C(=O)O)NC(=O)[C@H](CC(=O)O)NC(=O)CNC1=O ({CH2CO}-PRGDC-OH; thioether N-5) | 430 |
| N=C(N)NCCC[C@@H]1NC(=O)[C@@H](Cc2cnc[nH]2)NC(=O)CSC[C@@H](C(=O)O)NC(=O)[C@H](CC(=O)O)NC(=O)CNC1=O | 1080 |
| N=C(N)NCCC[C@@H]1NC(=O)[C@H](Cc2ccccc2)NC(=O)CSC[C@@H](C(=O)O)NC(=O)[C@H](CC(=O)O)NC(=O)CNC1=O | 220 |

The remaining lines, values ahead:

| IC50 [nM] | Compound |
| --- | --- |
| 30800 | N=C(N)NCCC[C@@H]1NC(=O)c2cccc(c2)CSC[C@@H](C(=O)O)NC(=O)[C@H](CC(=O)O)NC(=O)CNC1=O |
| 4000 | N=C(N)NCCC[C@@H]1NC(=O)CNC(=O)C(c2ccc3ccccc3c2)SC[C@@H](C(=O)O)NC(=O)[C@H](CC(=O)O)NC(=O)CNC1=O (stereo partly specified) |
| 150 | N=C(N)NCCC[C@@H]1NC(=O)[C@H](Cc2ccc(O)cc2)NC(=O)CSC[C@@H](C(=O)O)NC(=O)[C@H](CC(=O)O)NC(=O)CNC1=O ({CH2CO}-YRGDC-OH; thioether N-5) |
| 6080 | CC[C@@H](C)[C@H]1NC(=O)CSC[C@@H](C(=O)O)NC(=O)[C@H](CC(=O)O)NC(=O)CNC(=O)[C@H](CCCN=C(N)N)NC1=O |
| 64300 | N=C(N)NCCC[C@@H]1NC(=O)CNC(=O)CCSC[C@@H](C(=O)O)NC(=O)[C@H](CC(=O)O)NC(=O)CNC1=O |
| 540 | N=C(N)NCCC[C@@H]1NC(=O)[C@H](Cc2cnc[nH]2)NC(=O)CSC[C@@H](C(=O)O)NC(=O)[C@H](CC(=O)O)NC(=O)CNC1=O |
| 1900 | N=C(N)NCCC[C@@H]1NC(=O)CNC(=O)[C@H](Cc2ccccc2)SC[C@@H](C(=O)O)NC(=O)[C@H](CC(=O)O)NC(=O)CNC1=O |
| 43000 | NC(N)=NCCC[C@H](N)C(=O)NCC(=O)N[C@@H](CC(=O)O)C(=O)N[C@@H](Cc1ccccc1)C(=O)O (H-RGDF-OH) |
| 250 | N=C(N)NCCC[C@@H]1NC(=O)[C@H](CCCN)NC(=O)CSC[C@@H](C(=O)O)NC(=O)[C@H](CC(=O)O)NC(=O)CNC1=O |
| 150000 | N=C(N)NCCC[C@@H]1NC(=O)CNC(=O)CSC[C@@H](C(N)=O)NC(=O)[C@H](CC(=O)O)NC(=O)CNC1=O ({CH2CO}-GRGDC-NH2; thioether N-5) |
| 8740 | CC(C)[C@H]1NC(=O)CSC[C@@H](C(=O)O)NC(=O)[C@H](CC(=O)O)NC(=O)CNC(=O)[C@H](CCCNC(=N)N)NC1=O |
| > 2000 | N=C(N)NCCC[C@@H]1NC(=O)CSC[C@@H](C(=O)O)NC(=O)[C@H](CC(=O)O)NC(=O)CNC1=O ({CH2CO}-RGDC-OH; thioether N-4) |
| 2920 | C[C@H](O)[C@H]1NC(=O)CSC[C@@H](C(=O)O)NC(=O)[C@H](CC(=O)O)NC(=O)CNC(=O)[C@H](CCCN=C(N)N)NC1=O |
| 210 | CC(C)[C@@H]1NC(=O)C[S+]([O-])C[C@@H](C(=O)O)NC(=O)[C@H](CC(=O)O)NC(=O)CNC(=O)[C@H](CCCNC(=N)N)NC1=O (stereo partly specified) (VRGD[Cys(O)(CH2CO)]-OH; lactam N-5) |
| 34300 | N=C(N)NCCC[C@@H]1NC(=O)CCNC(=O)CSC[C@@H](C(=O)O)NC(=O)[C@H](CC(=O)O)NC(=O)CNC1=O |
| 18500 | N=C(N)NCCC[C@@H]1NC(=O)[C@@H](Cc2ccccc2)NC(=O)CSC[C@@H](C(=O)O)NC(=O)[C@H](CC(=O)O)NC(=O)CNC1=O |
| 240 | C[C@@H](O)[C@@H]1NC(=O)CSC[C@@H](C(=O)O)NC(=O)[C@H](CC(=O)O)NC(=O)CNC(=O)[C@H](CCCN=C(N)N)NC1=O |
| 780 | N=C(N)NCCC[C@@H]1NC(=O)CNC(=O)C(c2cccc3ccccc23)SC[C@@H](C(=O)O)NC(=O)[C@H](CC(=O)O)NC(=O)CNC1=O (stereo partly specified) |
| 7700 | N=C(N)NCCC[C@@H]1NC(=O)CNC(=O)CS(=O)(=O)C[C@@H](C(=O)O)NC(=O)[C@H](CC(=O)O)NC(=O)CNC1=O |
| 200 | N=C(N)NCCC[C@@H]1NC(=O)[C@H](Cc2ccc(O)cc2)NC(=O)C[S+]([O-])C[C@@H](C(N)=O)NC(=O)[C@H](CC(=O)O)NC(=O)CNC1=O (stereo partly specified) (YRGD[Cys(O)(CH2CO)]-NH2; lactam N-5) |
| > 500000 | N=C(N)NCCC[C@H](NC(=O)CN)C(=O)NCC(=O)N[C@@H](CC(=O)O)C(=O)N[C@@H](CC(=O)O)C(=O)O (H-GRGDD-OH) |
| 370 | N=C(N)NCCC[C@@H]1NC(=O)CNC(=O)C[S+]([O-])C[C@@H](C(=O)O)NC(=O)[C@H](CC(=O)O)NC(=O)CNC1=O (stereo partly specified) |
| 4850 | CCC1SC[C@@H](C(=O)O)NC(=O)[C@H](CC(=O)O)NC(=O)CNC(=O)[C@H](CCCNC(=N)N)NC(=O)CNC1=O (stereo partly specified) |
| 1960 | N=C(N)NCCC[C@@H]1NC(=O)[C@H]2CCCN2C(=O)CSC[C@@H](C(=O)O)NC(=O)[C@H](CC(=O)O)NC(=O)CNC1=O ({CH2CO}-[dP]RGDC-OH; thioether N-5) |
| 1480 | N=C(N)NCCC[C@@H]1NC(=O)CNC(=O)C(c2ccc(-c3ccccc3)cc2)SC[C@@H](C(=O)O)NC(=O)[C@H](CC(=O)O)NC(=O)CNC1=O (stereo partly specified) |
| 150 | N=C(N)NCCC[C@@H]1NC(=O)CNC(=O)C(c2ccccc2C(F)(F)F)SC[C@@H](C(=O)O)NC(=O)[C@H](CC(=O)O)NC(=O)CNC1=O (stereo partly specified) |

From BindingDB's records for doi:10.1021/jm00089a014 (Genentech, 1992)
